Laboratory results taken from ChEMBL document CHEMBL5257040, “Discovery of VU2957 (Valiglurax): An mGlu4 Positive Allosteric Modulator Evaluated as a Preclinical Candidate for the Treatment of Parkinson's Disease” (ACS Med Chem Lett, 2019).

Columns and labels:
[1] = Elimination half life in CD-1 mouse plasma at 1 mg/kg, iv and measured upto 24 hrs by LC-MS/MS analysis; assay type: ADME, organism-based; details: read-out: beta t1/2 (converted)
Procedure, shortened: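 Single intravenous doses: mouse 1 mg/kg, SD rat 0.2 mg/kg, beagle dog 0.5 mg/kg, cynomolgus monkey 0.2 mg/kg. Plasma clearance, Vss and elimination half-life came from the plasma profiles. Values are means of two to three animals.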

Cytochrome P450 1A2 = Cytochrome P450 1A2 (Homo sapiens, UniProt P05177); assay: Induction of CYP1A2 in human hepatocytes; assay type: ADME, cell-based
Cytochrome P450 1A2, sequence (P05177 whole entry): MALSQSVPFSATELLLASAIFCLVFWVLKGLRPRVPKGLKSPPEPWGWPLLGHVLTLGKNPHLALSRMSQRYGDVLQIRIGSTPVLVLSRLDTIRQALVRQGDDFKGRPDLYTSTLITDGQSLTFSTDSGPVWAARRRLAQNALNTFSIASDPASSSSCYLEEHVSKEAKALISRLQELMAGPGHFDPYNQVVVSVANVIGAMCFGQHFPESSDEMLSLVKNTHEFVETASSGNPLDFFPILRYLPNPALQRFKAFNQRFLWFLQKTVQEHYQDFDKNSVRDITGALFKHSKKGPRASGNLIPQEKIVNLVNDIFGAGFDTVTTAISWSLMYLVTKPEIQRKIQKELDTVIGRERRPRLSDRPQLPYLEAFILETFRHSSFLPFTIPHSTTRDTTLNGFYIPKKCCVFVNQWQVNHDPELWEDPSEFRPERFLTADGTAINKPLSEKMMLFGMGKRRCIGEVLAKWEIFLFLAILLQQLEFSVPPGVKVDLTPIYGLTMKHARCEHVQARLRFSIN
Procedure, shortened: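 CYP1A2, 2B6 and 3A4 induction measured in human hepatocytes.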

In the case of `FC(F)(F)c1nccc2cc(Nc3n[nH]c4ncccc34)ccc12`, the half-life [1] is reported as 2.98 h and the Activity (Cytochrome P450 1A2) is reported as “Not Active”.
